Results taken from ChEMBL document CHEMBL4825703, “Investigation of 3-sulfamoyl coumarins against cancer-related IX and XII isoforms of human carbonic anhydrase as well as cancer cells leads to the discovery of 2-oxo-2H-benzo[h]chromene-3-sulfonamide - A new caspase-activating proapoptotic agent” (Eur J Med Chem, 2021).
Calls of active or inactive are those of the source. No cut-off for these calls is given here.

Columns and labels:
[1] = biological target: Carbonic anhydrase 9 (Homo sapiens, UniProt Q16790); test: Inhibition of human carbonic anhydrase 9 assessed as inhibition constant incubated for 15 mins prior to testing by phenol red based stopped-flow CO2 hydration assay
[2] = tested on: U-87 MG; test: Antiproliferative activity against human U-87 MG cells assessed as cell growth inhibition at 30 to 100 uM measured after 24 hrs under CoCl2-induced hypoxic condition by MTT assay; type: functional, cell-based; settings: U-87MG ATCC, dose 30-100 µM
[3] = tested on: hTERT-BJ; test: Cytotoxicity against human TERT-Bj-5ta cells assessed as reduction in cell viability at 300 uM measured after 24 hrs under CoCl2- induced hypoxic condition by MTT assay relative to control; type: cell-based
[4] = tested on: A-431; test: Antiproliferative activity against human A-431 cells assessed as reduction in cell viability measured after 48 hrs by MTT assay; settings: A-431, 48 h
[5] = tested on: A-431; test: Antiproliferative activity against human A-431 cells assessed as reduction in cell viability measured after 72 hrs by MTT assay; settings: A-431, 72 h
[6] = tested on: hTERT-BJ; test: Cytotoxicity against human TERT-Bj-5ta cells assessed as reduction in cell viability at measured after 24 hrs under CoCl2- induced hypoxic condition by MTT assay; type: cell-based
[7] = tested on: RT-4; test: Antiproliferative activity against human RT-4 cells assessed as cell survival rate at 300 uM measured after 24 hrs under CoCl2-induced hypoxic condition by MTT assay relative to control; type: functional; settings: read-out: Survival
Method in brief: (§1)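 MTT end-point assay. MTT (5 mg/mL in PBS) added for 4 h, formazan dissolved in DMSO, absorbance read at 560 nm. Viability given as % of untreated control (100%); mean ± SEM of three experiments.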

[8] = tested on: A-431; test: Antiproliferative activity against human A-431 cells assessed as cell survival rate at 300 uM measured after 24 hrs under CoCl2-induced hypoxic condition by MTT assay relative to control; type: functional; settings: read-out: Survival; method in brief: as §1
[9] = Antiproliferative activity against human WI-26 AV4 cells assessed as reduction in cell viability measured after 24 hrs by MTT assay; settings: WI-26 AV4, 24 h
[10] = tested on: A-431; test: Antiproliferative activity against human A-431 cells assessed as reduction in cell viability measured after 24 hrs by MTT assay; settings: A-431, 24 h
[11] = Antiproliferative activity against human WI-26 AV4 cells assessed as reduction in cell viability measured after 72 hrs by MTT assay; settings: WI26VA4, 72 h
[12] = Antiproliferative activity against human WI-26 AV4 cells assessed as reduction in cell viability measured after 48 hrs by MTT assay; settings: WI-26 AV4, 48 h
[13] = tested on: U-87 MG; test: Antiproliferative activity against human U-87 MG cells assessed as cell survival rate at 300 uM measured after 24 hrs under CoCl2-induced hypoxic condition by MTT assay relative to control; type: functional, U-87MG ATCC; settings: read-out: Survival; method in brief: as §1
[14] = tested on: A-431; test: Induction of apoptosis in human A-431 cells assessed as early apoptotic cells at 25 uM incubated for 24 hrs by annexin-V/FITC and propidium iodide based staining based flow cytometry (Rvb= 6.10 %); type: functional
[15] = tested on: A-431; test: Induction of apoptosis in human A-431 cells assessed as activation of caspase 3/7 measured after 24 hrs by CellEvent caspase 3/7 green detection reagent based assay; type: functional, cell-based
Method in brief: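 Subconfluent cells in 6-well plates exposed to compound (5–25) for 24 h at 37 °C, 5% CO₂. Cells washed in PBS and resuspended at 1 × 10^6/mL. CellEvent caspase-3/7 green reagent added at 4 final, incubated 30 min at 37 °C, then analysed by flow cytometry within 20 min.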

[16] = tested on: A-431; test: Induction of apoptosis in human A-431 cells assessed as early apoptotic cells at 5 uM incubated for 24 hrs by annexin-V/FITC and propidium iodide based staining based flow cytometry (Rvb= 6.10 %); type: functional
[17] = tested on: A-431; test: Induction of apoptosis in human A-431 cells assessed as dead cells at 5 uM incubated for 24 hrs by annexin-V/FITC and propidium iodide based staining based flow cytometry (Rvb= 0.14 %); type: functional
[18] = tested on: A-431; test: Induction of apoptosis in human A-431 cells assessed as late apoptotic cells at 20 uM incubated for 24 hrs by annexin-V/FITC and propidium iodide based staining based flow cytometry (Rvb= 3.06 %); type: functional
[19] = tested on: A-431; test: Induction of apoptosis in human A-431 cells assessed as late apoptotic cells at 5 uM incubated for 24 hrs by annexin-V/FITC and propidium iodide based staining based flow cytometry (Rvb= 3.06 %); type: functional
[20] = tested on: A-431; test: Induction of apoptosis in human A-431 cells assessed as dead cells at 20 uM incubated for 24 hrs by annexin-V/FITC and propidium iodide based staining based flow cytometry (Rvb= 0.14 %); type: functional
[21] = tested on: A-431; test: Induction of apoptosis in human A-431 cells assessed as early apoptotic cells at 15 uM incubated for 24 hrs by annexin-V/FITC and propidium iodide based staining based flow cytometry (Rvb= 6.10 %); type: functional
[22] = tested on: A-431; test: Induction of apoptosis in human A-431 cells assessed as viable cells at 10 uM incubated for 24 hrs by annexin-V/FITC and propidium iodide based staining based flow cytometry (Rvb= 90.70 %); type: functional; settings: read-out: Activity
[23] = tested on: A-431; test: Induction of apoptosis in human A-431 cells assessed as late apoptotic cells at 10 uM incubated for 24 hrs by annexin-V/FITC and propidium iodide based staining based flow cytometry (Rvb= 3.06 %); type: functional
[24] = biological target: Carbonic anhydrase 2 (Homo sapiens, UniProt P00918); test: Inhibition of human carbonic anhydrase 2 assessed as inhibition constant incubated for 15 mins prior to testing by phenol red based stopped-flow CO2 hydration assay
[25] = tested on: A-431; test: Induction of apoptosis in human A-431 cells assessed as dead cells at 10 uM incubated for 24 hrs by annexin-V/FITC and propidium iodide based staining based flow cytometry (Rvb= 0.14 %); type: functional
[26] = tested on: A-431; test: Induction of apoptosis in human A-431 cells assessed as early apoptotic cells at 20 uM incubated for 24 hrs by annexin-V/FITC and propidium iodide based staining based flow cytometry (Rvb= 6.10 %); type: functional
[27] = tested on: A-431; test: Induction of apoptosis in human A-431 cells assessed as viable cells at 20 uM incubated for 24 hrs by annexin-V/FITC and propidium iodide based staining based flow cytometry (Rvb= 90.70 %); type: functional; settings: read-out: Activity
[28] = tested on: A-431; test: Induction of apoptosis in human A-431 cells assessed as viable cells at 25 uM incubated for 24 hrs by annexin-V/FITC and propidium iodide based staining based flow cytometry (Rvb= 90.70 %); type: functional; settings: read-out: Activity
[29] = tested on: A-431; test: Induction of apoptosis in human A-431 cells assessed as early apoptotic cells at 10 uM incubated for 24 hrs by annexin-V/FITC and propidium iodide based staining based flow cytometry (Rvb= 6.10 %); type: functional
[30] = tested on: A-431; test: Induction of apoptosis in human A-431 cells assessed as viable cells at 15 uM incubated for 24 hrs by annexin-V/FITC and propidium iodide based staining based flow cytometry (Rvb= 90.70 %); type: functional; settings: read-out: Activity
[31] = tested on: A-431; test: Induction of apoptosis in human A-431 cells assessed as late apoptotic cells at 15 uM incubated for 24 hrs by annexin-V/FITC and propidium iodide based staining based flow cytometry (Rvb= 3.06 %); type: functional
[32] = tested on: A-431; test: Antiproliferative activity against human A-431 cells assessed as cell survival rate at 100 uM measured after 24 hrs under CoCl2-induced hypoxic condition by MTT assay relative to control; type: functional; settings: read-out: Survival; method in brief: as §1
[33] = tested on: A-431; test: Induction of apoptosis in human A-431 cells assessed as dead cells at 15 uM incubated for 24 hrs by annexin-V/FITC and propidium iodide based staining based flow cytometry (Rvb= 0.14 %); type: functional
[34] = tested on: A-431; test: Induction of apoptosis in human A-431 cells assessed as late apoptotic cells at 25 uM incubated for 24 hrs by annexin-V/FITC and propidium iodide based staining based flow cytometry (Rvb= 3.06 %); type: functional
[35] = tested on: A-431; test: Induction of apoptosis in human A-431 cells assessed as dead cells at 25 uM incubated for 24 hrs by annexin-V/FITC and propidium iodide based staining based flow cytometry (Rvb= 0.14 %); type: functional
[36] = tested on: A-431; test: Induction of apoptosis in human A-431 cells assessed as viable cells at 5 uM incubated for 24 hrs by annexin-V/FITC and propidium iodide based staining based flow cytometry (Rvb= 90.70 %); type: functional; settings: read-out: Activity
[37] = tested on: RT-4; test: Antiproliferative activity against human RT-4 cells assessed as cell survival rate at 100 uM measured after 24 hrs under CoCl2-induced hypoxic condition by MTT assay relative to control; type: functional; settings: read-out: Survival; method in brief: as §1

NS(=O)(=O)c1cc2cc(F)ccc2oc1=O
Ki [1]: 0.0326 µM
growth inhibition (GI) [2]: inactive

NS(=O)(=O)c1cc2cc(O)ccc2oc1=O
Activity [3]: 65.75%
Ki [1]: 0.0664 µM
growth inhibition (GI) [2]: inactive

COc1ccc2oc(=O)c(S(N)(=O)=O)cc2c1
Activity [3]: 70.97%
Ki [1]: 0.0581 µM
growth inhibition (GI) [2]: inactive

NS(=O)(=O)c1cc2cc(Cl)ccc2oc1=O
IC50 [4]: 29.1 µM
IC50 [5]: 57.8 µM
Activity [6]: Non-Toxic
Ki [1]: 0.177 µM
viability at 300 µM [7]: 19.7%
viability at 300 µM [8]: 36.5%
growth inhibition (GI) [2]: inactive
IC50 [9]: 89.2 µM
IC50 [10]: 51.9 µM
IC50 [11]: 5.87 µM
IC50 [12]: 45.1 µM

NS(=O)(=O)c1cc2ccccc2oc1=O
Ki [1]: 0.0651 µM
growth inhibition (GI) [2]: inactive

COc1cccc2cc(S(N)(=O)=O)c(=O)oc12
Ki [1]: 0.0879 µM
growth inhibition (GI) [2]: inactive

Cc1cc(C)c2cc(S(N)(=O)=O)c(=O)oc2c1
Ki [1]: 0.825 µM
growth inhibition (GI) [2]: inactive

NS(=O)(=O)c1cc2cc(Br)ccc2oc1=O
IC50 [4]: 24.7 µM
IC50 [5]: 49.2 µM
Activity [6]: Non-Toxic
Ki [1]: 0.317 µM
viability at 300 µM [7]: 19.7%
viability at 300 µM [8]: 39.3%
growth inhibition (GI) [2]: inactive
IC50 [9]: 76.6 µM
IC50 [10]: 38.4 µM
IC50 [11]: 21.5 µM
IC50 [12]: 42.1 µM

COc1ccc2cc(S(N)(=O)=O)c(=O)oc2c1
Ki [1]: 0.0405 µM
growth inhibition (GI) [2]: inactive

CCOc1cccc2cc(S(N)(=O)=O)c(=O)oc12
Activity [3]: 55.97%
Ki [1]: 0.0515 µM
growth inhibition (GI) [2]: inactive

NS(=O)(=O)c1cc2cccc(F)c2oc1=O
Ki [1]: 0.0411 µM
viability at 300 µM [13]: 57.9%
growth inhibition (GI) [2]: inactive

COc1cccc2oc(=O)c(S(N)(=O)=O)cc12
Ki [1]: 2.98 µM
growth inhibition (GI) [2]: inactive

Cc1ccc2oc(=O)c(S(N)(=O)=O)cc2c1
Ki [1]: 0.0474 µM
growth inhibition (GI) [2]: inactive

NS(=O)(=O)c1cc2c(ccc3ccccc32)oc1=O
Activity [14]: 18.56%
Activity [15]: Dose-Dependent Effect
Activity [16]: 3.89%
IC50 [4]: 25.9 µM
Activity [17]: 0.48%
Activity [18]: 2.65%
Activity [19]: 2.79%
Activity [20]: 0.25%
IC50 [5]: 70.1 µM
Activity [21]: 12.52%
viability at 10 µM [22]: 88.4%
Activity [6]: Non-Toxic
Activity [23]: 1.99%
Ki [1]: 6.37 µM
viability at 300 µM [13]: 67.9%
Ki [24]: > 100 µM
Activity [25]: 0.34%
viability at 300 µM [8]: 23.4%
Activity [26]: 15.93%
viability at 20 µM [27]: 81.2%
growth inhibition (GI) [2]: inactive
IC50 [9]: 41.7 µM
viability at 25 µM [28]: 78.7%
Activity [29]: 9.25%
viability at 15 µM [30]: 85.5%
Activity [31]: 1.7%
IC50 [10]: 9.73 µM
viability at 100 µM [32]: 73%
Activity [33]: 0.24%
Activity [34]: 2.31%
IC50 [11]: > 350 µM
Activity [35]: 0.41%
IC50 [12]: 84.5 µM
viability at 5 µM [36]: 92.8%

NS(=O)(=O)c1cc2cc(Cl)cc(Cl)c2oc1=O
viability at 100 µM [37]: 43.5%
IC50 [4]: 20.3 µM
IC50 [5]: 35.2 µM
Activity [6]: Non-Toxic
Ki [1]: 0.518 µM
viability at 300 µM [7]: 15.1%
viability at 300 µM [13]: 54.1%
viability at 300 µM [8]: 2.84%
growth inhibition (GI) [2]: inactive
IC50 [9]: 74 µM
IC50 [10]: 26.9 µM
viability at 100 µM [32]: 38.8%
IC50 [11]: 14.3 µM
IC50 [12]: 9.54 µM

NS(=O)(=O)c1cc2cc([N+](=O)[O-])ccc2oc1=O
Ki [1]: 0.148 µM
growth inhibition (GI) [2]: inactive

NS(=O)(=O)c1cc2cccc(O)c2oc1=O
Activity [3]: 54.76%
Ki [1]: 0.0987 µM
viability at 300 µM [7]: 19.7%
viability at 300 µM [13]: 67.7%
growth inhibition (GI) [2]: inactive
